Changes are numbered by the printed parent chain. Read-outs that look alike come from different tables or passages of the source.
Assays:
OSBP^V582M = target: T1, OSBP^V582M (Homo sapiens, UniProt P22059, V582M); assay: [3H]25-OHC binding assay, OSBP V582M mutant
T1 sequence (P22059 1-807 V582M): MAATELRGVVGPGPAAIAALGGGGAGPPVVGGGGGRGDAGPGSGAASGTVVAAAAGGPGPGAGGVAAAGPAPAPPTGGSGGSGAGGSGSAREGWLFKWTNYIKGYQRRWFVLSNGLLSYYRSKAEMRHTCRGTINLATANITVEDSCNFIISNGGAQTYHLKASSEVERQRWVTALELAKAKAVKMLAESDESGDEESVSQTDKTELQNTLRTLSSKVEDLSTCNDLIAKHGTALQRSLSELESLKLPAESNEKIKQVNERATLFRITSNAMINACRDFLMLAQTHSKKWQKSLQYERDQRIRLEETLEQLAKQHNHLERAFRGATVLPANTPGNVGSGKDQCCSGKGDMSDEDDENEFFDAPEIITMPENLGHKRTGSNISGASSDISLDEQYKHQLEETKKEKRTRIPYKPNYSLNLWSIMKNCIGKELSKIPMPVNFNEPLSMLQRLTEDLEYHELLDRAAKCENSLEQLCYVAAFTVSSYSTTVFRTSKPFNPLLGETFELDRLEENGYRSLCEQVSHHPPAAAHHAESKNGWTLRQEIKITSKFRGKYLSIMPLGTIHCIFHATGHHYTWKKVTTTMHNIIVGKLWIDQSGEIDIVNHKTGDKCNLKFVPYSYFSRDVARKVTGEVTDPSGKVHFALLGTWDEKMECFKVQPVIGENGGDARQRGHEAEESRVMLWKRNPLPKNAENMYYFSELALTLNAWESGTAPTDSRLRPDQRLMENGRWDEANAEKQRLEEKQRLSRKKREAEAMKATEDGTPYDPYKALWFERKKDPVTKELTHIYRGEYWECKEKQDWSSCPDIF

HCT-116 cells = assay: Suppression of antiproliferative activity by 25-OHC coadministration; format: cell-based, human
Summary of the method: (§1)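 HCT-116 p21+/+ and p21−/− cells were seeded in 96-well plates and rested 24 h. A time-zero plate was read with CellTiter-Blue (resazurin) after 90 min at 37 °C, fluorescence 544 nm ex / 590 nm em. Serially diluted test compound was added as 4× solution. Viability was re-read at 48 h and GI50 derived. For coadministration, 10 μM 25-OHC was added with test compound at 250 nM or 10 nM.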

OSBP^M446W = target: T2, OSBP^M446W (Homo sapiens, UniProt P22059, M446W); assay: [3H]25-OHC binding assay, OSBP M446W mutant
T2 sequence (P22059 1-807 M446W): T1 sequence (P22059 1-807 V582M) with M446W, M582V

OSBP = target: T3, OSBP (Homo sapiens, UniProt P22059); assay: OSBP protein levels by western blotting; format: cell-based; conditions: HCT-116 cells
T3 sequence (P22059 1-807): T1 sequence (P22059 1-807 V582M) with M582V
Summary of the method: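 HCT-116 cells were treated with test compound at 50 nM or 10 nM over a time course including 24 h. Some samples also received proteasome inhibitor MG-132 or lactacystin. OSBP was measured by western blotting with polyclonal rabbit anti-OSBP (N-terminus) antibody. Data are n = 3, compared with vehicle-treated cells by two-tailed Student's t-test.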

HCT-116 p21^−/− cells = assay: Cell viability assay, HCT-116 p21-/-; format: cell-based, human; conditions: GI50 after 48 h
Summary of the method: as §1

SMILES	Ki (OSBP^V582M; read-out: Ki, OSBP^V582M, competition with [3H]25-OHC, mean ± s.d.)	Growth inhibition when administered alone (HCT-116 cells; 10 nM, HCT-116 cells, 48 h)	Effect of 10 μM 25-OHC coadministration on growth inhibition (HCT-116 cells; HCT-116 cells, 250 nM cephalostatin 1 or 10 nM OSW-1)	Ki (OSBP^M446W; read-out: Ki, OSBP^M446W, competition with [3H]25-OHC, mean ± s.d.)	Reduction in OSBP protein levels (OSBP; 10 nM, 24 h)	p21^−/− selectivity of growth inhibition (HCT-116 p21^−/− versus wild-type) (HCT-116 p21^−/− cells)	Ki (OSBP^V582M)	Effect of 25-OHC coadministration on antiproliferative activity (HCT-116 cells; HCT-116 and HeLa cell lines)	Ki (OSBP^M446W)	Effect on OSBP levels (compound alone) (OSBP; 25-OHC 10 μM)
COc1ccc(C(=O)O[C@H]2[C@H](O[C@@H]3[C@@H](OC(C)=O)[C@H](O[C@H]4C[C@H]5[C@@H]6CC=C7C[C@@H](O)CC[C@]7(C)[C@H]6CC[C@]5(C)[C@@]4(O)[C@H](C)C(=O)CCC(C)C)OC[C@@H]3O)OC[C@@H](O)[C@@H]2O)cc1 [OSW-1]	46 nM	> 75%	nearly complete desensitization	18 nM	approximately 75%	selectively growth-inhibitory	–	–	–	–
CC(C)=CCC/C(C)=C/Cc1c(O)cc(/C=C/c2cc(O)c3c(c2)C[C@@H]2C(C)(C)[C@H](O)[C@H](O)C[C@@]2(C)O3)cc1O [schweinfurthin A]	–	–	–	–	–	selectively growth-inhibitory	37 nM	desensitized cells to schweinfurthin A, although to a lesser degree	60 nM	no effect

Source: publication PMC3158287 (Nature chemical biology, 2011)
